Source: ChEMBL document CHEMBL3297672, “Ingol-type diterpenes from Euphorbia antiquorum with mouse 11β-hydroxysteroid dehydrogenase type 1 inhibition activity” (J Nat Prod, 2014)
Activity calls are given as the source filed them. The calls are words filed in the database; no cut-off is given here.

Assays:
HL-60 = test: Cytotoxicity against human HL60 cells; type: functional, cell-based
Method in brief: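 Cytotoxicity against HL-60 cells was read out by the MTT method, following a previously reported protocol.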

A549 = test: Cytotoxicity against human A549 cells; type: functional, cell-based
[1] = target: T1, Tyrosine-protein phosphatase non-receptor type 1 (Homo sapiens, UniProt P18031); test: Inhibition of PTP1B (unknown origin)
T1 sequence (P18031 whole entry): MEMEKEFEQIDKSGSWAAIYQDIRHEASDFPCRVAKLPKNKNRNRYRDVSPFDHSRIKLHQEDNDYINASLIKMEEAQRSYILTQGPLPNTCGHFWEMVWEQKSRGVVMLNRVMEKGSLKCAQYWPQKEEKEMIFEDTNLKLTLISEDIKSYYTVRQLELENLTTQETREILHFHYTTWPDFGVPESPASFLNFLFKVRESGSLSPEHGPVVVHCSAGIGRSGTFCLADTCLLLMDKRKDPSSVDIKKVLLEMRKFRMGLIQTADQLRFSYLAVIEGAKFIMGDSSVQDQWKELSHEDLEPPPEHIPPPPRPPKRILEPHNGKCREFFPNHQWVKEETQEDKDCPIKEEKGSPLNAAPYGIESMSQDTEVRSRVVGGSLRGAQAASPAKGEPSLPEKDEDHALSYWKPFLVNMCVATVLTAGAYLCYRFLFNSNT

[2] = target: 11-beta-hydroxysteroid dehydrogenase 1 (Homo sapiens) (UniProt P28845); test: Inhibition of human 11beta-HSD1 expressed in HEK293 cells assessed as inhibition of [3H]cortisone to [3H]cortisol conversion by SPA; type: cell-based
Chain of 11-beta-hydroxysteroid dehydrogenase 1 (Homo sapiens) (P28845 whole entry, looked up): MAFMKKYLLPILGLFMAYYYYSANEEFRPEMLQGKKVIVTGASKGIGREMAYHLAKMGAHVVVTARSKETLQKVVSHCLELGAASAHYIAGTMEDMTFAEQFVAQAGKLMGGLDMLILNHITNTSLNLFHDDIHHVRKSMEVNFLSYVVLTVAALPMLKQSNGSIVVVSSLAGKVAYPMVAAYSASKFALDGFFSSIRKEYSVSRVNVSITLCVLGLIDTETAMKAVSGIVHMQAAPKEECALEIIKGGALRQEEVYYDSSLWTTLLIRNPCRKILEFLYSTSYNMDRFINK
Method in brief: (§1)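 Scintillation proximity assay against human or mouse 11β-HSD1 enzyme activity, using microsomes containing the enzyme. Glycyrrhetinic acid was the positive control.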

[3] = target: 11-beta-hydroxysteroid dehydrogenase 1 (Mus musculus, UniProt P50172); test: Inhibition of mouse 11beta-HSD1 expressed in HEK293 cells assessed as inhibition of [3H]cortisone to [3H]cortisol conversion by SPA; type: cell-based; method in brief: as §1
Chain of 11-beta-hydroxysteroid dehydrogenase 1 (P50172 whole entry): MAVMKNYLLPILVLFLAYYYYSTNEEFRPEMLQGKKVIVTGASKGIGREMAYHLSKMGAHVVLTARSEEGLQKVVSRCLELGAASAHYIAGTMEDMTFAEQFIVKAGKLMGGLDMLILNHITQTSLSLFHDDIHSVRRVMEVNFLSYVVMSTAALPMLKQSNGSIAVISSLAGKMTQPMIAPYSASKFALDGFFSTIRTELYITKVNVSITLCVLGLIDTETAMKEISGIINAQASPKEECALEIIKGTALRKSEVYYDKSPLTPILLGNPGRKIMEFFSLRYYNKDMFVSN

| SMILES | IC50 (HL-60) [µM] | IC50 (A549) [µM] | IC50 [1] [µM] | inhibition [2] | IC50 [3] [µM] |
| --- | --- | --- | --- | --- | --- |
| CO[C@@H]1[C@H]2[C@@H]([C@@H](OC(C)=O)[C@@H](C)C(=O)[C@@]34C[C@H](C)[C@H](OC(C)=O)[C@]3(/C=C(\C)[C@H]1OC(=O)[C@]1(C)O[C@@H]1C)O4)C2(C)C | > 10 | > 10 | > 10 | inactive | – |
| C/C=C(/C)C(=O)O[C@@H]1/C(C)=C/[C@@]23O[C@@]2(C[C@H](C)[C@@H]3OC(C)=O)C(=O)[C@H](C)[C@H](OC(C)=O)[C@@H]2[C@H]([C@H]1OC)C2(C)C | > 10 | > 10 | > 10 | inactive | – |
| C=C(C(=O)O[C@@H]1/C(C)=C/[C@@]23O[C@@]2(C[C@H](C)[C@@H]3OC(C)=O)C(=O)[C@H](C)[C@H](OC(C)=O)[C@@H]2[C@H]([C@H]1OC)C2(C)C)C(C)O (some centres not stated) | > 10 | > 10 | > 10 | inactive | – |
| CO[C@@H]1[C@H]2[C@@H]([C@@H](OC(C)=O)[C@@H](C)C(=O)[C@@]34C[C@H](C)[C@H](OC(C)=O)[C@]3(/C=C(\C)[C@H]1OC(=O)[C@@]1(C)O[C@@H]1C)O4)C2(C)C | > 10 | > 10 | > 10 | – | – |
| CO[C@@H]1[C@H]2[C@@H]([C@@H](O)[C@@H](C)C(=O)[C@@]34C[C@H](C)[C@H](OC(C)=O)[C@]3(/C=C(\C)[C@H]1OC(=O)c1ccccc1)O4)C2(C)C | > 10 | > 10 | > 10 | – | – |
| CCC(C)C(=O)O[C@@H]1[C@H]2[C@@H]([C@@H](OC(C)=O)[C@@H](C)C(=O)[C@@]34C[C@H](C)[C@H](OC(C)=O)[C@]3(/C=C(\C)[C@H]1O)O4)C2(C)C (some centres not stated) | > 10 | > 10 | > 10 | inactive | – |
| C/C=C(/C)C(=O)O[C@@H]1/C(C)=C/[C@@]23O[C@@]2(C[C@H](C)[C@@H]3O)C(=O)[C@H](C)[C@H](OC(C)=O)[C@@H]2[C@H]([C@H]1OC)C2(C)C | > 10 | > 10 | > 10 | inactive | – |
| CC(=O)O[C@@H]1[C@@H]2[C@H]([C@@H](OC(=O)c3cccnc3)[C@H](OC(=O)c3ccccc3)/C(C)=C/[C@@]34O[C@@]3(C[C@H](C)[C@@H]4OC(C)=O)C(=O)[C@@H]1C)C2(C)C | > 10 | > 10 | > 10 | inactive | 0.41 |
| C/C=C(/C)C(=O)O[C@@H]1/C(C)=C/[C@@]23O[C@@]2(C[C@@H](C)[C@H]3O)C(=O)[C@H](C)[C@H](O)[C@@H]2[C@H]([C@H]1OC)C2(C)C | > 10 | – | > 10 | – | – |
| CO[C@@H]1[C@H]2[C@@H]([C@@H](OC(C)=O)[C@@H](C)C(=O)[C@@]34C[C@H](C)[C@H](O)[C@]3(/C=C(\C)[C@H]1OC(=O)c1ccccc1)O4)C2(C)C | > 10 | > 10 | > 10 | inactive | – |
| C/C=C(/C)C(=O)O[C@@H]1/C(CO)=C/[C@@]23O[C@@]2(C[C@H](C)[C@@H]3OC(C)=O)C(=O)[C@H](C)[C@H](OC(C)=O)[C@@H]2[C@H]([C@H]1OC)C2(C)C | > 10 | > 10 | > 10 | inactive | 12 |
| CCC(C)C(=O)O[C@@H]1[C@H]2[C@@H]([C@@H](OC(C)=O)[C@@H](C)C(=O)[C@@]34C[C@H](C)[C@H](O)[C@]3(/C=C(\C)[C@H]1OC(C)=O)O4)C2(C)C (some centres not stated) | > 10 | > 10 | > 10 | inactive | 6.4 |
| C/C=C(/C)C(=O)O[C@@H]1/C(C)=C/[C@@]23O[C@@]2(C[C@H](C)[C@@H]3O)C(=O)[C@H](C)[C@H](O)[C@@H]2[C@H]([C@H]1OC)C2(C)C | > 10 | > 10 | > 10 | – | – |
| CCC(C)C(=O)O[C@@H]1[C@H]2[C@@H]([C@@H](OC(C)=O)[C@@H](C)C(=O)[C@@]34C[C@@H](C)[C@@H](OC(C)=O)[C@]3(/C=C(\C)[C@H]1O)O4)C2(C)C (some centres not stated) | > 10 | > 10 | > 10 | inactive | – |
| CC(=O)O[C@H]1[C@@H](C)C[C@@]23O[C@@]12/C=C(\C)[C@@H](O)[C@H](OC(=O)c1ccccc1)[C@H]1[C@@H]([C@@H](O)[C@@H](C)C3=O)C1(C)C | > 10 | > 10 | > 10 | inactive | – |
| C/C=C(\C)C(=O)O[C@@H]1/C(C)=C/[C@@]23O[C@@]2(C[C@H](C)[C@@H]3OC(C)=O)C(=O)[C@H](C)[C@H](OC(C)=O)[C@@H]2[C@H]([C@H]1OC(C)=O)C2(C)C | > 10 | > 10 | > 10 | inactive | – |
| CO[C@@H]1[C@H]2[C@@H]([C@@H](OC(C)=O)[C@@H](C)C(=O)[C@@]34C[C@H](C)[C@H](OC(C)=O)[C@]3(/C=C(\CO)[C@H]1OC(=O)c1ccccc1)O4)C2(C)C | > 10 | > 10 | > 10 | – | – |
| C/C=C(/C)C(=O)O[C@@H]1/C(C)=C/[C@@]23O[C@@]2(C[C@@H](C)[C@H]3O)C(=O)[C@H](C)[C@H](OC(C)=O)[C@@H]2[C@H]([C@H]1OC)C2(C)C | > 10 | > 10 | > 10 | inactive | – |
| C/C=C(/C)C(=O)O[C@@H]1/C(C=O)=C/[C@@]23O[C@@]2(C[C@H](C)[C@@H]3OC(C)=O)C(=O)[C@H](C)[C@H](OC(C)=O)[C@@H]2[C@H]([C@H]1OC)C2(C)C | > 10 | > 10 | > 10 | – | – |
